Data from ChEMBL document CHEMBL1152867, “Targeting QseC signaling and virulence for antibiotic development” (Science, 2008).
Calls of active or inactive are those of the source. No cut-off for these calls is given here.

Tests used:
Mus musculus [1] = assay: Toxicity in CD1 mouse assessed as triglyceride levels at 20 mg/kg, po administered daily once for 5 days measured 3 days after final dose; assay type: organism-based; parameters: dose 20 mg/kg, route oral; conditions: in vivo, 72 h
Outline: (§1)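 Female CD-1 mice (~22 g), three per group, given 20 mg/kg by oral gavage once daily for 5 days. Vehicle-only mice served as controls. Animals were weighed and observed daily. Three days after the last dose they were weighed and sacrificed. Blood was taken for chemistry and complete blood counts, and organs were weighed.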

[2] = AUC in CD1 mouse at 20 mg/kg, iv administered as bolus dose; assay type: ADME, organism-based; parameters: dose 20 mg/kg, route intravenous; conditions: plasma
Outline: (§2)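 Groups of three were bled terminally by cardiac puncture at set times. Plasma was acetonitrile-precipitated with internal standard and quantified by electrospray LC/MS/MS against a plasma standard curve (10-1000 ng/ml). Noncompartmental analysis was used.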

Mus musculus [3] = assay: Toxicity in CD1 mouse assessed as cholesterol levels at 20 mg/kg, po administered daily once for 5 days measured 3 days after final dose; assay type: organism-based; parameters: dose 20 mg/kg, route oral; conditions: in vivo, 72 h; outline: as §1
Escherichia coli [4] = assay: Inhibition of epinephrine-induced EspB protein secretion in Escherichia coli 8624 at 5 pM by Western blot; assay type: functional, organism-based
Outline: (§3)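 Secreted proteins in cell-free supernatant were TCA-precipitated and immunoblotted with rabbit polyclonal anti-EspA and anti-EspB, with ECL detection.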

Mus musculus [5] = assay: Toxicity in CD1 mouse assessed as alanine transferase levels at 20 mg/kg, po administered daily once for 5 days measured 3 days after final dose; assay type: organism-based; parameters: dose 20 mg/kg, route oral; conditions: in vivo, 72 h
Mus musculus [6] = assay: Toxicity in CD1 mouse assessed as change in heart weight at 20 mg/kg, po administered daily once for 5 days measured 3 days after final dose; assay type: organism-based; parameters: dose 20 mg/kg, route oral; conditions: in vivo; outline: as §1
Escherichia coli [7] = assay: Antibacterial activity against Escherichia coli infected in New Zealand white rabbit assessed as inhibition of bacterial colonization in cecum at 20 mg/kg administered 24 hrs post-bacterial challenge; assay type: functional, organism-based; parameters: dose 20 mg/kg; conditions: Caecum
Mus musculus [8] = assay: Toxicity in CD1 mouse assessed as platelet count at 20 mg/kg, po administered daily once for 5 days measured 3 days after final dose; assay type: organism-based; parameters: dose 20 mg/kg, route oral; conditions: in vivo, 72 h; outline: as §1
Mus musculus [9] = assay: Toxicity in CD1 mouse assessed as phosphate levels at 20 mg/kg, po administered daily once for 5 days measured 3 days after final dose; assay type: organism-based; parameters: dose 20 mg/kg, route oral; conditions: in vivo, 72 h; outline: as §1
Escherichia coli [10] = assay: Bacteriostatic activity against Escherichia coli 8624 at 1 uM in presence of epinephrine; assay type: functional, organism-based
Mus musculus [11] = assay: Toxicity in CD1 mouse assessed as albumin levels at 20 mg/kg, po administered daily once for 5 days measured 3 days after final dose; assay type: organism-based; parameters: dose 20 mg/kg, route oral; conditions: in vivo, 72 h
Salmonella typhimurium = assay: Antibacterial activity against Salmonella Typhimurium SL1344 infected in 129x1/SvJ mouse assessed as reduction of bacterial CFU in liver at 20 mg/kg, po after 48 hrs relative to control; assay type: functional
Mus musculus [12] = assay: Toxicity in CD1 mouse assessed as hematocrit content at 20 mg/kg, po administered daily once for 5 days measured 3 days after final dose; assay type: organism-based; parameters: dose 20 mg/kg, route oral; conditions: in vivo, 72 h; outline: as §1
Escherichia coli [13] = assay: Inhibition of epinephrine-induced EspA protein secretion in Escherichia coli 8624 at 5 nM by Western blot; assay type: functional, organism-based; outline: as §3
Mus musculus [14] = assay: Toxicity in CD1 mouse assessed as eosinophil counts at 20 mg/kg, po administered daily once for 5 days measured 3 days after final dose; assay type: organism-based; parameters: dose 20 mg/kg, route oral; conditions: in vivo, 72 h; outline: as §1
Mus musculus [15] = assay: Toxicity in CD1 mouse assessed as serum total protein levels at 20 mg/kg, po administered daily once for 5 days measured 3 days after final dose; assay type: organism-based; parameters: dose 20 mg/kg, route oral; conditions: in vivo, 72 h; outline: as §1
Mus musculus [16] = assay: Toxicity in CD1 mouse assessed as WBC counts at 20 mg/kg, po administered daily once for 5 days measured 3 days after final dose; assay type: organism-based; parameters: dose 20 mg/kg, route oral; conditions: in vivo, 72 h
Escherichia coli [17] = assay: Bacteriostatic activity against Escherichia coli 8624 at 1 uM; assay type: functional, organism-based
Mus musculus [18] = assay: Toxicity in CD1 mouse assessed as mean corpuscular volume at 20 mg/kg, po administered daily once for 5 days measured 3 days after final dose; assay type: organism-based; parameters: dose 20 mg/kg, route oral; conditions: in vivo, 72 h; outline: as §1
[19] = test system: Francisella tularensis subsp. tularensis SCHU S4; assay: Inhibition of virulence gene mip expression in Francisella tularensis SCHU S4 at 5 pM by quantitative real-time PCR; assay type: functional, organism-based
[20] = Clearance in CD1 mouse at 20 mg/kg, iv administered as bolus dose; assay type: ADME, organism-based; parameters: dose 20 mg/kg, route intravenous; conditions: in vivo; outline: as §2
[21] = molecular target: Beta-3 adrenergic receptor (Homo sapiens) (UniProt P13945); assay: Effect on BRL-37344-induced human beta-3-adrenergic receptor activation expressed in HEK293 cells assessed as cAMP release at 5 uM; assay type: functional, cell-based
Beta-3 adrenergic receptor (Homo sapiens), sequence (P13945 whole entry, looked up): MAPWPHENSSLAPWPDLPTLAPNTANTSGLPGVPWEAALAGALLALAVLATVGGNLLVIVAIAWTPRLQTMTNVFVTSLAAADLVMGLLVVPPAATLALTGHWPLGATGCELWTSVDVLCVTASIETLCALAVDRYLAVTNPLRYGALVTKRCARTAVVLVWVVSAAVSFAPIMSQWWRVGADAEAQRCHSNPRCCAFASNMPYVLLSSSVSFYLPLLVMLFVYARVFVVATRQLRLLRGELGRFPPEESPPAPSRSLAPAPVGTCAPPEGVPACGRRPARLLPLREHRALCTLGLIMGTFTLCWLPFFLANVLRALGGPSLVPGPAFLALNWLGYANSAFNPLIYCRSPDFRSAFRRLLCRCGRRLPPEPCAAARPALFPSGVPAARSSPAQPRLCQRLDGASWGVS
Outline: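 HEK293 cells carried an EPAC-based cAMP BRET reporter. The agonist for β1 (exogenous) was 1 nM dobutamine, for β2 (endogenous) 100 nM terbutaline, and for β3 (exogenous) 10 nM BRL37344. Each agonist was given alone or with 5 μM compound. Live-cell cAMP was read as triplicate means, representative of 3 experiments.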

[22] = molecular target: Beta-2 adrenergic receptor (Homo sapiens) (UniProt P07550); assay: Activation of human beta-2-adrenergic receptor expressed in HEK293 cells assessed as cAMP release at 5 uM; assay type: functional, cell-based
Beta-2 adrenergic receptor (Homo sapiens), sequence (P07550 whole entry, looked up): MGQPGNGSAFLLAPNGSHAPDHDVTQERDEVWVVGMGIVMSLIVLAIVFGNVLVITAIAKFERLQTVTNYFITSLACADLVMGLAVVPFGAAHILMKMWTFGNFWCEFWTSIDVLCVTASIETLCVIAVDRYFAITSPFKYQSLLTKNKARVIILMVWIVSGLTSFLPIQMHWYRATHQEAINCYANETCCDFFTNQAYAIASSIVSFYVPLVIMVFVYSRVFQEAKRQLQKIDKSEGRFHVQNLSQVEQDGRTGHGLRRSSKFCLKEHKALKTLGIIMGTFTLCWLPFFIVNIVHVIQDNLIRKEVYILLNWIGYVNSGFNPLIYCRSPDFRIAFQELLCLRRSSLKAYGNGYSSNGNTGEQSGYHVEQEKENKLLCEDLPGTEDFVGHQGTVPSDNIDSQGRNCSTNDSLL
Outline: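 Live HEK293 cells carried an EPAC-based cAMP BRET reporter and expressed endogenous β2 or exogenous β1 or β3 adrenergic receptors. Cells were exposed to test compound alone at 5 μM. Values are means of triplicates, representative of 3 experiments.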

Mus musculus [23] = assay: Toxicity in CD1 mouse assessed as mean platelet volume at 20 mg/kg, po administered daily once for 5 days measured 3 days after final dose; assay type: organism-based; parameters: dose 20 mg/kg, route oral; conditions: in vivo, 72 h; outline: as §1
Mus musculus [24] = assay: Toxicity in CD1 mouse assessed as calcium levels at 20 mg/kg, po administered daily once for 5 days measured 3 days after final dose; assay type: organism-based; parameters: dose 20 mg/kg, route oral; conditions: in vivo, 72 h; outline: as §1
[25] = AUC in CD1 mouse at 5 mg/kg, iv administered as bolus dose; assay type: ADME, organism-based; parameters: dose 5 mg/kg, route intravenous; conditions: plasma; outline: as §2
Escherichia coli [26] = assay: Inhibition of AI3-induced Qsec-dependent virulence gene stx2A expression in Escherichia coli at 5 pM by quantitative real-time PCR; assay type: functional, organism-based
Escherichia coli [27] = assay: Inhibition of [3H]norepinephrine binding to Escherichia coli Qsec at 5 fM by liposome-based scintillation counting assay
Outline: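 Liposomes reconstituted with QseC were loaded with tritiated norepinephrine (5 μM) by freeze-thaw in liquid N2 and held 10 min at room temperature, so unbound signal could diffuse out. They were pelleted at 12,000g for 5 min and counted for tritium. Counts were normalized to liposomes loaded with 5 μM tyrosine. Compound was tested at 5 pM and 5 fM.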

[28] = test system: Francisella tularensis subsp. tularensis SCHU S4; assay: Inhibition of virulence gene pdpA expression in Francisella tularensis SCHU S4 at 5 pM by quantitative real-time PCR; assay type: functional, organism-based
Mus musculus [29] = assay: Toxicity in CD1 mouse assessed as change in thymus weight at 20 mg/kg, po administered daily once for 5 days measured 3 days after final dose; assay type: organism-based; parameters: dose 20 mg/kg, route oral; conditions: in vivo; outline: as §1
Escherichia coli [30] = assay: Inhibition of AI3-induced Qsec-dependent virulence gene flhDC expression in Escherichia coli at 5 pM by quantitative real-time PCR; assay type: functional, organism-based
Mus musculus [31] = assay: Toxicity in CD1 mouse assessed as mean corpuscular hemoglobin concentration at 20 mg/kg, po administered daily once for 5 days measured 3 days after final dose; assay type: organism-based; parameters: dose 20 mg/kg, route oral; conditions: in vivo, 72 h; outline: as §1
Mus musculus [32] = assay: Toxicity in CD1 mouse assessed as lymphocyte counts at 20 mg/kg, po administered daily once for 5 days measured 3 days after final dose; assay type: organism-based; parameters: dose 20 mg/kg, route oral; conditions: in vivo, 72 h; outline: as §1
Mus musculus [33] = assay: Toxicity in CD1 mouse assessed as monocyte counts at 20 mg/kg, po administered daily once for 5 days measured 3 days after final dose; assay type: organism-based; parameters: dose 20 mg/kg, route oral; conditions: in vivo, 72 h; outline: as §1
Mus musculus [34] = assay: Toxicity in CD1 mouse assessed as neutrophil counts at 20 mg/kg, po administered daily once for 5 days measured 3 days after final dose; assay type: organism-based; parameters: dose 20 mg/kg, route oral; conditions: in vivo, 72 h; outline: as §1
Mus musculus [35] = assay: Toxicity in CD1 mouse assessed as change in body weight at 20 mg/kg, po administered daily once for 5 days measured 3 days after final dose; assay type: organism-based; parameters: dose 20 mg/kg, route oral; conditions: in vivo, 72 h; outline: as §1

Which Activity (Mus musculus [1]) does the source give for O=S(=O)(Nc1ccccc1)c1ccc(NC(=S)Nc2ccccc2)cc1 here?
The Activity was 99.3 mg/dL.

And the AUC [2]?
Its AUC is 5010 ng·h/mL.

What about the Activity (Mus musculus [3]) of the same compound?
The Activity was 122 mg/dL.

What about the Activity (Escherichia coli [4]) of the same compound?
Its Activity is “Active”.

What about the Activity (Mus musculus [5]) of the same compound?
The Activity was 31.7 U/L.

What about the Activity (Mus musculus [6]) of the same compound?
Its Activity is “Non-toxic”.

What about the Activity (Escherichia coli [7]) of the same compound?
The Activity was “inactive”.

What about the Activity (Mus musculus [8]) of the same compound?
Its Activity is 1075 K/uL.

And the Activity (Mus musculus [9])?
Its Activity is 11 mg/dL.

And the Activity (Escherichia coli [10])?
The Activity was “inactive”.

And the Activity (Mus musculus [11])?
Its Activity is 2.6 g/dL.

What about the “fold change (FC)” value (Salmonella typhimurium) of the same compound?
Its value is 10.

And the Activity (Mus musculus [12])?
Its Activity is 38.5%.

What about the Activity (Escherichia coli [13]) of the same compound?
Its Activity is “Active”.

What about the Activity (Mus musculus [14]) of the same compound?
The Activity was 0.7%.

What about the Activity (Mus musculus [15]) of the same compound?
The Activity was 4.4 g/dL.

And the Activity (Mus musculus [16])?
The Activity was 1.5 K/uL.

What about the Activity (Escherichia coli [17]) of the same compound?
Its Activity is “inactive”.

And the Activity (Mus musculus [18])?
Its Activity is 51.7 fL.

And the Activity [19]?
The Activity was “Active”.

What about the clearance [20] of the same compound?
Its clearance is 1.48 mL/min.

And the Activity [21]?
Its Activity is “inactive”.

And the Activity [22]?
The Activity was “inactive”.

What about the Activity (Mus musculus [23]) of the same compound?
The Activity was 5 fL.

And the Activity (Mus musculus [24])?
Its Activity is 9.6 mg/dL.

What about the AUC [25] of the same compound?
Its AUC is 1090 ng·h/mL.

And the Activity (Escherichia coli [26])?
Its Activity is “Active”.

And the Activity (Escherichia coli [27])?
The Activity was “inactive”.

And the Activity [28]?
Its Activity is “Active”.

And the Activity (Mus musculus [29])?
The Activity was “Non-toxic”.

What about the Activity (Escherichia coli [30]) of the same compound?
Its Activity is “Active”.

And the Activity (Mus musculus [31])?
Its Activity is 31.3 g/dL.

And the Activity (Mus musculus [32])?
The Activity was 82%.

And the Activity (Mus musculus [33])?
Its Activity is 8.1%.

And the Activity (Mus musculus [34])?
The Activity was 9.3%.

What about the Activity (Mus musculus [35]) of the same compound?
Its Activity is “Non-toxic”.
